Data taken from publication PMC2854023 (Journal of biomolecular screening, 2010).
Where two headings read alike, the source gives them in different places.

Experiments:
[1] = test system: TNFα release by LPS-treated U937 cells; assay: TNFα release assay in PMA-activated, LPS-treated U937 cells; assay type: cell-based, human; details: for TNFα release, combined with rolipram, 3 hours LPS / TNFα release, combined with rolipram, 20 hours LPS: 10μM each, compared to rolipram alone
Procedure, shortened: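 U937 cells at 10^6 cells/ml in RPMI 1640 with 10% FBS were primed 17 hr with 300 ng/ml PMA. Aliquots of […] were diluted with equal medium and given 10 μM compound, alone or with rolipram, for 1 hr; vehicle was ethanol with <0.1% DMSO. LPS (25 μg/ml) followed, and supernatant TNFα was measured by ELISA at 3 or 20 h. Values are % of vehicle, 2–6 independent experiments, paired one-tailed t-test.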

[2] = target: human PDE4D3 (Homo sapiens, UniProt Q08499); assay: Fission yeast 5FOA growth assay, PDE4D3-expressing strain; assay type: cell-based; details: dose response, 48 hours
Sequence of human PDE4D3 (Q08499 1-673 isoform Q08499-2): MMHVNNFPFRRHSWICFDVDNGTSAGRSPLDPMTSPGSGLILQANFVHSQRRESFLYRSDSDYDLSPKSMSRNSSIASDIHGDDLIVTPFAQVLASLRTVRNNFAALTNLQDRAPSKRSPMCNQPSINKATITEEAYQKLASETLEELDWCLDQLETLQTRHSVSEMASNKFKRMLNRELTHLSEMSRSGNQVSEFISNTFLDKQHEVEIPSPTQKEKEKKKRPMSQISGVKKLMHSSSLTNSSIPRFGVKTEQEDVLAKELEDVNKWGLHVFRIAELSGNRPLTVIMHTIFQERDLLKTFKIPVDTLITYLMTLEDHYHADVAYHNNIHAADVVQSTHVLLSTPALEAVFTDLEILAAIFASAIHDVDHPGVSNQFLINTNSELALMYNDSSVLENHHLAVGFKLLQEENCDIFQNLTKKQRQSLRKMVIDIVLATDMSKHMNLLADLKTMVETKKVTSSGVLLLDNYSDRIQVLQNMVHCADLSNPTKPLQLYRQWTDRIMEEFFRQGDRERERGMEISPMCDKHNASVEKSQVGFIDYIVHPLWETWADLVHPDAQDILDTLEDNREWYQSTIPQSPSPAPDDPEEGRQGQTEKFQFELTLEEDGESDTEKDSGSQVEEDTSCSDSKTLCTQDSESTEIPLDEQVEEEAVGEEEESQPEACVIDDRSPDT
Procedure, shortened: (§1)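 5FOA growth assays, run as in the PDE7A screen, used fission yeast strains expressing human PDE4A1, PDE4B2, PDE4D3 or PDE7B1 from the cgs2 locus. Compound was added over a concentration range, with DMSO kept below 0.2%. Cultures grew 48 h at 30°C. OD600 is the mean of four wells.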

[3] = target: human PDE4A1 (Homo sapiens, UniProt P27815); assay: Fission yeast 5FOA growth assay, PDE4A1-expressing strain; assay type: cell-based; details: dose response, 48 hours
Procedure, shortened: as §1

[4] = target: PDE11A (Homo sapiens, UniProt Q9HCR9); assay: Fission yeast 5FOA growth assay, PDE11A-expressing strain; assay type: cell-based; details: data not shown
Procedure, shortened: (§2)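 Fission yeast 5FOA growth assays used strains each expressing one mammalian PDE, read as OD600. For cGMP-specific PDEs, strains lacked adenylate cyclase and the 5FOA medium contained 30μM to 1mM cGMP.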

[5] = test system: PDE10A; assay: Fission yeast 5FOA growth assay, PDE10A-expressing strain; assay type: cell-based; details: 40μM compound, data not shown
Procedure, shortened: as §2

[6] = target: PDE8A (Homo sapiens, UniProt O60658); assay: Fission yeast 5FOA growth assay, PDE8A-expressing strain; assay type: cell-based; details: data not shown
Procedure, shortened: as §2

[7] = target: PDE1C (Homo sapiens, UniProt Q14123); assay: Fission yeast 5FOA growth assay, PDE1C-expressing strain; assay type: cell-based; details: data not shown
Sequence of PDE1C (Q14123 whole entry, species assumed): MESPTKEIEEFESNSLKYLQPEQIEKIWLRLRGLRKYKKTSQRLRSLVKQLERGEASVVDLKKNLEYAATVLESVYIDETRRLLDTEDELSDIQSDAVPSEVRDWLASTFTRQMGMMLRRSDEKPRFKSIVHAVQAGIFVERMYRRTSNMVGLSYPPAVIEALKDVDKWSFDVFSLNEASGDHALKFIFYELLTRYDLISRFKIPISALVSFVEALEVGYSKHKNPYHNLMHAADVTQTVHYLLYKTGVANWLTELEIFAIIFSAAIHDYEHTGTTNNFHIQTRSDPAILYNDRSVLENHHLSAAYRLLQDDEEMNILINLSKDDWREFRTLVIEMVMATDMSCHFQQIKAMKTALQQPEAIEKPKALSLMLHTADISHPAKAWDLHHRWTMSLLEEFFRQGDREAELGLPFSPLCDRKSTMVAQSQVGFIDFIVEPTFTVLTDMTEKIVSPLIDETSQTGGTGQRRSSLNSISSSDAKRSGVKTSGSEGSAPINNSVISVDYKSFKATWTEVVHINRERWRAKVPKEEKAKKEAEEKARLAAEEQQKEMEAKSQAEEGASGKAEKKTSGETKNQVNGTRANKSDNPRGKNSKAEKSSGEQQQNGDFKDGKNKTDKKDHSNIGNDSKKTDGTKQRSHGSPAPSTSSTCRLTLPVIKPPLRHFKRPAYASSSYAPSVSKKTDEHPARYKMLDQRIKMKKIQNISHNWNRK
Procedure, shortened: as §2

[8] = target: PDE3B (Homo sapiens, UniProt Q13370); assay: Fission yeast 5FOA growth assay, PDE3B-expressing strain; assay type: cell-based; details: data not shown
Sequence of PDE3B (Q13370 whole entry, species assumed): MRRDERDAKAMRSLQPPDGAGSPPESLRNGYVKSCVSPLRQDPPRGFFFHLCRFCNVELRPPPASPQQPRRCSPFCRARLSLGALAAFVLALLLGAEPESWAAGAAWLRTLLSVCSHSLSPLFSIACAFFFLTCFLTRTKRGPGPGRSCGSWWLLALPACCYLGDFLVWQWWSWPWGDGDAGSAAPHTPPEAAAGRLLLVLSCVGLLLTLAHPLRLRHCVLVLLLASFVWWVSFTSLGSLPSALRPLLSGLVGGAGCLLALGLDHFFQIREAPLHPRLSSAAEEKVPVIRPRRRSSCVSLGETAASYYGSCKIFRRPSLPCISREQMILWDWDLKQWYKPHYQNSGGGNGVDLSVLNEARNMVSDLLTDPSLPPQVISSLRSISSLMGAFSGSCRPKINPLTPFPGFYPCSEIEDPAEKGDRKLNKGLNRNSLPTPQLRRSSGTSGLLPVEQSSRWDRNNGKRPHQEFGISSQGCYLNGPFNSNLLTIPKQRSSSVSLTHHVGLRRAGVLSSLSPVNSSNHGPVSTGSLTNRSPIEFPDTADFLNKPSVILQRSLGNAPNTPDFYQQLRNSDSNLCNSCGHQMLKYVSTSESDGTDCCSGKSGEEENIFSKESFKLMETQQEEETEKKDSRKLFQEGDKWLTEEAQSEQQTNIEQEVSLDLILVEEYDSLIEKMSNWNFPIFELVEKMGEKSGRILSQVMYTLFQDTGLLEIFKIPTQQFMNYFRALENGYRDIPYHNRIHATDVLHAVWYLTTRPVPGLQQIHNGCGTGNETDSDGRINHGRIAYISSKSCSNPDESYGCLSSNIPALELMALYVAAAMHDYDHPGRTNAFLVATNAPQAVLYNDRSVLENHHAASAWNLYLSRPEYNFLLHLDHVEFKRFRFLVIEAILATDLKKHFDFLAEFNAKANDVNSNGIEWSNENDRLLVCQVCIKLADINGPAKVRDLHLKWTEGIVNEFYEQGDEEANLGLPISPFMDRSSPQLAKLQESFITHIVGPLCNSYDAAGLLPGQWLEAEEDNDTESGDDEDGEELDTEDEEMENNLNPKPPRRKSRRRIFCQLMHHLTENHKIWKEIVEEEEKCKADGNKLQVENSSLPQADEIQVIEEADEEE
Procedure, shortened: as §2

[9] = target: PDE1B (Homo sapiens, UniProt Q01064); assay: Fission yeast 5FOA growth assay, PDE1B-expressing strain; assay type: cell-based; details: data not shown
Sequence of PDE1B (Q01064 whole entry, species assumed): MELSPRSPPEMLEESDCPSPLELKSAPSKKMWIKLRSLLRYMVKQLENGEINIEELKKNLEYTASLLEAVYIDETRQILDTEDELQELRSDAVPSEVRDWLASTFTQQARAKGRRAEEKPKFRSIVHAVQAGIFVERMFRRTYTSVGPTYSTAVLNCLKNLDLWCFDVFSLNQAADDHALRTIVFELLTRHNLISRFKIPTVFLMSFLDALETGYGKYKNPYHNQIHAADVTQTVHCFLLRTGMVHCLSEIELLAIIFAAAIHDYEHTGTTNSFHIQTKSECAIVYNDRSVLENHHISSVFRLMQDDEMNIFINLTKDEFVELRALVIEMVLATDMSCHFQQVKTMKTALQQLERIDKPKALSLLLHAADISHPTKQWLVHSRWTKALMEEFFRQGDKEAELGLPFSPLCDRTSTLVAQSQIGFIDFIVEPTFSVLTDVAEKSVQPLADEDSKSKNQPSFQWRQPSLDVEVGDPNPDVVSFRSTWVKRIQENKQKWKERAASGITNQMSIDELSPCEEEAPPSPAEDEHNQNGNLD
Procedure, shortened: as §2

[10] = target: human PDE7B1 (Homo sapiens, UniProt Q9NP56); assay: Fission yeast 5FOA growth assay, PDE7B-expressing strain; assay type: cell-based; details: range of concentrations, 48 hours, OD600
Sequence of human PDE7B1 (Q9NP56 whole entry): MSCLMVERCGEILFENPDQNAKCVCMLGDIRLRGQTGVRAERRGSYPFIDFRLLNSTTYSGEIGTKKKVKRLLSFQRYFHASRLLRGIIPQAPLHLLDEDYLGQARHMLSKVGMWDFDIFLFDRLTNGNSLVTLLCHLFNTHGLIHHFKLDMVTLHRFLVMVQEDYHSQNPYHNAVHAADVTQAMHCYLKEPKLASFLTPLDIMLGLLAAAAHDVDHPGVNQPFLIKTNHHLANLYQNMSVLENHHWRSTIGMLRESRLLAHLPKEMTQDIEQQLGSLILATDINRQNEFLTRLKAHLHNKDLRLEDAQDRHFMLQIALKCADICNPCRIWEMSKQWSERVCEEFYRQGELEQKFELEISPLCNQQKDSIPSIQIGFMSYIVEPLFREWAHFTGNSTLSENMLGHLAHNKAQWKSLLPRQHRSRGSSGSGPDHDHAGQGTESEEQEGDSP
Procedure, shortened: as §1

[11] = target: human PDE7A1 (Homo sapiens, UniProt Q13946); assay: Fission yeast 5FOA growth assay / HTS, PDE7A-expressing strain CHP1189; assay type: cell-based; details: for stimulation of 5FOA-resistant growth, PDE7A-expressing strain: range of concentrations, 48 hours, OD600; for average OD600 in PDE7A HTS: 20μM compound, 48 hours growth in 5FOA medium, duplicate
Sequence of human PDE7A1 (Q13946 whole entry): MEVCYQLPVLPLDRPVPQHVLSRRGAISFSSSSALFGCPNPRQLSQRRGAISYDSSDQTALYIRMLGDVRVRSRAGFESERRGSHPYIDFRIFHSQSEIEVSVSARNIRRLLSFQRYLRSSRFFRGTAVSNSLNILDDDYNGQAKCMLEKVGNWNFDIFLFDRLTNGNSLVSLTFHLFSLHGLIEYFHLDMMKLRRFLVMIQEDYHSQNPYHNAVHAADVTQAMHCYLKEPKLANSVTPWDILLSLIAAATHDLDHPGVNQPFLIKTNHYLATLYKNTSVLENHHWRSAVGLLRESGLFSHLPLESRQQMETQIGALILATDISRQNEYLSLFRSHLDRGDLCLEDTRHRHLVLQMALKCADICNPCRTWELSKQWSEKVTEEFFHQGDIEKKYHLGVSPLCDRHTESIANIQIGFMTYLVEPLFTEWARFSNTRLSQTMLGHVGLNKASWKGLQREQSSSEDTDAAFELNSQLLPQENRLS
Procedure, shortened: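 Fission yeast strain CHP1189 carries human PDE7A in place of cgs2, plus gpa2Δ, pap1Δ and fbp1-ura4/fbp1-lacZ reporters. It was grown to exponential phase in EMM with 2.5 mM cAMP, then resuspended in 5FOA medium at 1 × 10^5 cells/ml. Compounds were mostly at 20μM, in duplicate, with DMSO negative and 5mM cAMP positive controls. Growth was 48 h at 30°C, read as OD600. Per-plate Z scores were combined into a composite Z score.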

[12] = target: PDE4D catalytic domain (residues 86-413 of PDE4D2) (Homo sapiens, UniProt Q08499); assay: In vitro enzyme assay, PDE4D catalytic domain; assay type: biochemical
Sequence of PDE4D catalytic domain (residues 86-413 of PDE4D2) (Q08499 388-715): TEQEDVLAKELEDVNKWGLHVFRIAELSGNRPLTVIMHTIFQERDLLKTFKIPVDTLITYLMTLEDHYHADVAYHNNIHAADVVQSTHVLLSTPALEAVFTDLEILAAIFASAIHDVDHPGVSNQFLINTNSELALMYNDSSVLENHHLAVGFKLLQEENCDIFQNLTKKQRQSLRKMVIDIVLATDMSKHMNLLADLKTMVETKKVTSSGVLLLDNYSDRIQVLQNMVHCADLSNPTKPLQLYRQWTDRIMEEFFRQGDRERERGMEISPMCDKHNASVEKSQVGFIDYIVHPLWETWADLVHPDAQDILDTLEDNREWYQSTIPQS
Procedure, shortened: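 PDE4D catalytic domain (PDE4D2 residues 86-413) was expressed in and purified from E. coli and tested in the 3H-cAMP hydrolysis assay with Ba(OH)2 precipitation. Enzyme was at 16 nM with 25 nM test compound across varying cAMP concentrations. A separate panel used 2μM compound against PDE4A, PDE4B and PDE4D catalytic domains.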

[13] = target: full-length PDE4D2 (residues 1-507) (Homo sapiens, UniProt Q08499); assay: In vitro enzyme assay, full-length PDE4D2; assay type: biochemical; details: data not shown
[14] = target: PDE7A (Homo sapiens, UniProt Q13946); assay: In vitro PDE enzyme assay; assay type: biochemical
Sequence of PDE7A (Q13946 whole entry, species assumed): as the sequence (Q13946 whole entry) above
Procedure, shortened: (§3)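 Radiometric PDE assay with 25nM initial 3H-cAMP for 15 min, over which the hydrolysis rate was constant. 3H-AMP was separated by Ba(OH)2 precipitation and remaining cAMP counted by scintillation. PDE7A was commercial; PDE7B was a gift. IC50 is the concentration halving the hydrolysis rate relative to vehicle controls. PDE7B Km came from Michaelis-Menten kinetics, analysed by Lineweaver-Burke and Eadie-Hofstee plots.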

[15] = target: PDE9A (Homo sapiens, UniProt O76083); assay: Fission yeast 5FOA growth assay, PDE9A-expressing strain; assay type: cell-based; details: data not shown
Sequence of PDE9A (O76083 whole entry, species assumed): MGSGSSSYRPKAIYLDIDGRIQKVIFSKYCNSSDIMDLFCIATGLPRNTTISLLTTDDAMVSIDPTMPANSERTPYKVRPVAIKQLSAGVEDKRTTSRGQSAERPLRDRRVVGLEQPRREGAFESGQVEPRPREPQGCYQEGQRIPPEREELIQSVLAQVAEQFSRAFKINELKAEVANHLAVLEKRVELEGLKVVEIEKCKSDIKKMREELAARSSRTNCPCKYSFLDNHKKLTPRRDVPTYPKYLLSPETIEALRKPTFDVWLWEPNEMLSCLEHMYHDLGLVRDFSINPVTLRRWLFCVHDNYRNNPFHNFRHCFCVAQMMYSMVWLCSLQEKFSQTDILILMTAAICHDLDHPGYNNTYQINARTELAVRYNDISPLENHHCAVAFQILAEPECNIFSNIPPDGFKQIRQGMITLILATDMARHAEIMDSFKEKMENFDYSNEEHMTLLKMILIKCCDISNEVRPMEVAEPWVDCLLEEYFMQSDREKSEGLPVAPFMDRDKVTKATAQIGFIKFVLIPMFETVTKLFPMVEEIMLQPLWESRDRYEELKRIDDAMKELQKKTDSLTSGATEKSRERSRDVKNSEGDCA
Procedure, shortened: as §2

[16] = target: PDE5A (Homo sapiens, UniProt O76074); assay: Fission yeast 5FOA growth assay, PDE5A-expressing strain; assay type: cell-based; details: data not shown
Procedure, shortened: as §2

[17] = target: T1, mouse PDE4A1 (Mus musculus, UniProt O89084); assay: Fission yeast HTS, mouse PDE4A1-expressing strain; assay type: cell-based; details: 20μM
T1 sequence (O89084 1-610 isoform O89084-2): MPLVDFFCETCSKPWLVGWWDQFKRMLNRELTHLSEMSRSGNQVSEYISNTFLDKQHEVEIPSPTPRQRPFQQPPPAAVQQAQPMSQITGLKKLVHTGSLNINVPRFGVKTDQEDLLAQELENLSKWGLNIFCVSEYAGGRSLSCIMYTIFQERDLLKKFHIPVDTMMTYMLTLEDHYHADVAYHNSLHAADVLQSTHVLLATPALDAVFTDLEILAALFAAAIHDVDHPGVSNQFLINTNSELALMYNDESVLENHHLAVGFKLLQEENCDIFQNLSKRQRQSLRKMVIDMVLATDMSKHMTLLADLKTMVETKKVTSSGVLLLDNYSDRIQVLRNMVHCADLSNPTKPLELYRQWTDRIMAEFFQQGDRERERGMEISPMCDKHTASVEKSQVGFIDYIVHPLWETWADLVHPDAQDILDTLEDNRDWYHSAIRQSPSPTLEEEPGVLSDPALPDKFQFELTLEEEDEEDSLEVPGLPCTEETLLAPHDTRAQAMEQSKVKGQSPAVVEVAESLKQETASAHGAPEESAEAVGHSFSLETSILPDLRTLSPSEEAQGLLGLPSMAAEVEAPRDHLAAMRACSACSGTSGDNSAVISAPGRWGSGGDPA

[18] = target: PDE7B (Homo sapiens, UniProt Q9NP56); assay: In vitro PDE enzyme assay; assay type: biochemical; details: for IC50 on PDE7B relative to PDE7A: in vitro enzyme assays, PDE7B vs PDE7A
Sequence of PDE7B (Q9NP56 whole entry, species assumed): as the sequence (Q9NP56 whole entry) above
Procedure, shortened: as §3

[19] = target: human PDE4B2 (Homo sapiens, UniProt Q07343); assay: Fission yeast 5FOA growth assay, PDE4B2-expressing strain; assay type: cell-based; details: dose response, 48 hours
Procedure, shortened: as §1

[20] = target: PDE2A (Homo sapiens, UniProt O00408); assay: Fission yeast 5FOA growth assay, PDE2A-expressing strain; assay type: cell-based; details: data not shown
Procedure, shortened: as §2

[21] = 10μM, 1 hr pretreatment, vs vehicle-treated control

## N#Cc1sc2sc(C#N)c(-c3ccco3)c2c1N [BC30, 3-amino-4-(2-furyl) thieno[2,3-b]thiophene-2,5-dicarbonitrile]
[1]
  TNFα release, combined with rolipram, 3 hours LPS: dramatic reduction of TNFα release
  TNFα release, combined with rolipram, 20 hours LPS: dramatic reduction of TNFα release
[1]; [21]
  TNFα release, compound alone, 3 hours LPS: significant reduction in TNFα release
  TNFα release, compound alone, 20 hours LPS: significant reduction in TNFα release
[2]
  effect on 5FOA growth, human PDE4D3 strain: no effect on the growth
[3]
  effect on 5FOA growth, human PDE4A1 strain: no effect on the growth
[4]
  effect on 5FOA growth, PDE11A strain: no effect on growth
[5]
  OD600 of PDE10A-expressing strain: 0.53
[6]
  effect on 5FOA growth, PDE8A strain: no effect on growth
[7]
  effect on 5FOA growth, PDE1C strain: no effect on growth
[8]
  effect on 5FOA growth, PDE3B strain: no effect on growth
[9]
  effect on 5FOA growth, PDE1B strain: no effect on growth
[10]
  stimulation of 5FOA-resistant growth, PDE7B-expressing strain: the best inhibitor of PDE7B
[11]; 2μM, data not shown
  PDE7A inhibition upon rescreening: one of the most effective PDE7A inhibitors
[11]; 20μM screen, 48,176 compounds
  rank of Composite Z score in PDE7A HTS: 40
[11]
  stimulation of 5FOA-resistant growth, PDE7A-expressing strain: very potent at low micromolar concentrations
[12]; 25 nM compound, varying cAMP
  effect on Vmax of PDE4D catalytic domain: doubling the Vmax
[12]; 2μM compound, data not shown
  effect on cAMP hydrolysis by PDE4D catalytic domain: significantly stimulate cAMP hydrolysis
[12]; enzyme concentration 16 nM
  concentration producing the maximum increase in PDE4D catalytic domain activity: 25 nM
[13]
  effect on activity of full-length PDE4D2: neither BC30 nor the other compounds that stimulate the catalytic domain of PDE4D affect the activity of the full-length PDE4D2
[14]
  IC50: 1100 nM
[15]
  effect on 5FOA growth, PDE9A strain: no effect on growth
[16]
  effect on 5FOA growth, PDE5A strain: no effect on growth
[17]
  activity in HTS, mouse PDE4A1 strain: very weak activity
[18]
  IC50: 3700 nM
  IC50 on PDE7B relative to PDE7A: four-fold lower IC50 on PDE7A than PDE7B
[18]; data not shown
  effect on Km of PDE7B: appears to increase the Km of PDE7B
[19]
  effect on 5FOA growth, human PDE4B2 strain: no effect on the growth
[20]
  effect on 5FOA growth, PDE2A strain: no effect on growth

## Cc1ccc([N+](=O)[O-])cc1S(=O)(=O)N(C)C [BRL50481, 3-(N,N-dimethylsulfonamido)-4-methyl-nitrobenzene, reference compound]
[1]
  TNFα release, combined with rolipram, 3 hours LPS: modestly enhances the rolipram-mediated reduction of TNFα release
  TNFα release, combined with rolipram, 20 hours LPS: modestly enhances the rolipram-mediated reduction of TNFα release
[10]
  stimulation of 5FOA-resistant growth, PDE7B-expressing strain: rather poor inhibitor of PDE7B, equal to BC11 and BC39, and far less effective than BC30
[11]
  stimulation of 5FOA-resistant growth, PDE7A-expressing strain: most effective compound for stimulation of 5FOA-resistant growth
[14]; read-out: IC50 against PDE7A, in vitro enzyme assay
  IC50: ~150 nM
[18]
  IC50 on PDE7B relative to PDE7A: 80 fold

## CC(=O)O[C@@H]1CC[C@@]2(C)[C@@H](CC[C@@H]3[C@@H]2CC[C@]2(C)C(=O)CC[C@@H]32)C1 [androsterone acetate]
[11]
  average OD600 in PDE7A HTS: > 0.821

## C[C@]12CCC(=O)C=C1C=C[C@@H]1[C@@H]2CC[C@@]2(C)[C@H]1CC[C@@]21CCC(=O)O1 [canrenone, reference compound]
[11]
  average OD600 in PDE7A HTS: > 0.821

## COc1ccc(C2CNC(=O)C2)cc1OC1CCCC1 (centres unmarked) [rolipram, reference compound]
[1]; [21]
  TNFα release, compound alone, 20 hours LPS: significant reduction in TNFα release
